Legend:
[1] = Cytotoxicity was evaluated against the Human diploid cells (HFF); format: cell-based
Summary of the method: (§1)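 Uninfected HFF (human diploid foreskin fibroblasts) or BSC-1 (African green monkey kidney) cells in MEM with Earle's salts and 10% FBS, within the plaque-reduction plates. Drug-induced cytopathology was scored 0 to 4+ at 35- and 60-fold magnification on the day of staining for plaque enumeration.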

L1210 [2] = experiment: Compound effect on the growth rate at 10e-4 M in L1210 Murine Leukemic cells; format: functional, Mus musculus
Summary of the method: (§2)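 Murine L1210 leukemia cells in static suspension culture in Fischer's medium, exposed to 10⁻⁴ M compound over 3 days. Growth rate is the ratio of control to treated population doubling time, expressed as percent of control.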

Human betaherpesvirus 5 = experiment: Antiviral activity of the compound was evaluated against the Human cytomegalo virus (HCMV); format: functional, organism-based
Summary of the method: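 HCMV Towne strain (plaque-purified P0 isolate), plaque reduction in HFF monolayers; inoculum about 50 PFU; compound dissolved in overlay medium. IC50 taken from linear regression of percent inhibition against log concentration. Positive controls (acyclovir, ganciclovir) in all assays; sets rejected when control deviated >1.5 SD from its mean.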

[3] = (§3) Antiviral activity of the compound was evaluated against the Herpes simplex virus type-1 in BSC-1 cells; format: functional, cell-based; settings: Human alphaherpesvirus 1, BSC-1
Summary of the method: (§4)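 HSV-1 strain S-148 plaque reduction in BSC-1 monolayers (MEM with Earle's salts, 10% fetal bovine serum); inoculum about 100 PFU; compound dissolved in overlay medium. Percent inhibition regressed against log concentration to give IC50. Acyclovir or ganciclovir positive controls in every assay; assay sets rejected if control deviated >1.5 SD from its mean.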

[4] = Cytotoxicity was evaluated against the Monkey kidney cells (BSC); format: cell-based; settings: Cercopithecidae; summary of the method: as §1
[5] = (§5) Cytotoxicity was evaluated in Human neoplastic cell line (KB); format: functional, cell-based
Summary of the method: (§6)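 KB human epidermoid oral carcinoma cells in MEM with Hanks salts and 5% FBS. Inhibition of radiolabeled precursor incorporation into DNA, RNA and protein was measured. IC50s from regression against log concentration; the three values were averaged, two to five experiments each.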

L1210 [6] = experiment: (§7) Compound effect on the growth rate of L1210 murine leukemia cells at 10e-4 M concentration; format: functional; summary of the method: as §2
[7] = as §5; format: cell-based; summary of the method: as §6
L1210 [8] = experiment: In vitro cytotoxicity was evaluated against the L1210 Murine leukemic cells; format: cell-based; settings: Mus musculus
Summary of the method: (§8)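 Murine L1210 cells in static suspension in Fischer's medium, growth followed over 3 days across a range of concentrations. Growth rate is the slope of log cell number versus time relative to control, from the doubling-time ratio. IC50 is the concentration reducing growth rate to 50% of control.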

Human alphaherpesvirus 1 = experiment: as §3; format: functional, organism-based; settings: Human alphaherpesvirus 1, BSC-1; summary of the method: as §4
Mus musculus = species: Mus musculus; experiment: Cytotoxicity was evaluated against the L1210 Murine leukemic cells in vitro; summary of the method: as §8
L1210 [9] = experiment: as §7; format: functional, Mus musculus; summary of the method: as §2

Structure (SMILES)	IC50 [1]	Control (L1210 [2])	IC50 (Human betaherpesvirus 5)	IC50 [3]	IC50 [4]	IC50 [5]	Control (L1210 [6])	IC50 [7]	IC50 (L1210 [8])	IC50 (Human alphaherpesvirus 1)	IC50 (Mus musculus)	Control (L1210 [9])
Nc1ncnc2c1ccn2C(CO)OC(CO)CO (stereo not given)	> 100 µM	93%	> 100 µM	> 100 µM	> 100 µM	> 100000 nM						
NC(=S)c1cn(COC(CO)CO)c2ncnc(N)c12	> 100 µM		8 µM	> 100 µM	> 100 µM		71%	> 100 µM	> 100000 nM			
Nc1ncnc2c1ccn2COC(CO)CO	> 100 µM		> 100 µM		> 100 µM					> 100 µM		
NC(=O)c1cn(C(CO)OC(CO)CO)c2ncnc(N)c12 (stereo not given)	> 100 µM	90%	> 100 µM	> 100 µM	> 100 µM							
N#Cc1cn(C(CO)OC(CO)CO)c2ncnc(N)c12 (stereo not given)	> 100 µM	80%	> 100 µM	> 100 µM	> 100 µM						> 100 µM	
N/C(=N\O)c1cn(COC(CO)CO)c2ncnc(N)c12	> 100 µM		> 100 µM	> 100 µM	> 100 µM				> 100000 nM			80%
N#Cc1cn(COC(CO)CO)c2ncnc(N)c12	> 320 µM		> 320 µM	> 100 µM	> 100 µM				> 100000 nM			87%
NC(=O)c1cn(COC(CO)CO)c2ncnc(N)c12	> 320 µM		144 µM	> 100 µM	> 100 µM				> 100000 nM			84%
Nc1nc2c(ncn2COCCO)c(=O)[nH]1 [ACYCLOVIR]	> 100 µM			2.6 µM	> 100 µM			> 100 µM				
Nc1nc2c(ncn2COC(CO)CO)c(=O)[nH]1 [GANCICLOVIR]	> 100 µM			3 µM	> 100 µM			1000 µM				
NC(=O)c1cn([C@@H]2O[C@H](CO)[C@@H](O)[C@H]2O)c2ncnc(N)c12 [SANGIVAMYCIN]	0.08 µM		0.03 µM			200 nM			3 nM			
N#Cc1cn([C@@H]2O[C@H](CO)[C@@H](O)[C@H]2O)c2ncnc(N)c12 [TOYOCAMYCIN]	0.03 µM		0.05 µM			40 nM			4 nM			
Nc1ncnc2c1ccn2[C@@H]1O[C@H](CO)[C@@H](O)[C@H]1O [TUBERCIDIN]	0.3 µM					700 nM			40 nM			
